Calls of active or inactive are those of the source. The calls are words filed in the database; no cut-off is given here.
Columns and labels:
HUVEC [1] = assay: Growth inhibition of HUVEC at 10 uM after 72 hrs by CellTiter-Glo assay relative to control; type: functional; details: Homo sapiens, read-out: GI
Summary of the method: (§1)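 Cells in exponential phase seeded at 2000–4000 cells/well, then exposed 72 h at 37 °C, 5% CO2 with 0.1% final DMSO. Single-point screen at 10 μM final. […] Read-out was CellTiter-Glo luminescence.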

MDA-MB-435 [2] = assay: Growth inhibition of human MDA-MB-435 cells at 10 uM after 72 hrs by CellTiter-Glo assay relative to control; type: functional; details: MDA-MB-435, 72 h, read-out: GI; summary of the method: as §1
HUVEC [3] = assay: Growth inhibition of HUVEC after 72 hrs by CellTiter-Glo assay; type: functional, cell-based; details: Homo sapiens; summary of the method: as §1
A-431 = assay: Growth inhibition of human A431 cells at 10 uM after 72 hrs by CellTiter-Glo assay relative to control; type: functional; details: A-431, 72 h, read-out: GI
Summary of the method: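 A431 cells seeded at 2000–4000 cells/well and treated with 10 μM final compound, 0.1% DMSO, for 72 h at 37 °C, 5% CO2. Viability read by CellTiter-Glo. Inhibition ratio = 1 − Vsample/Vvehicle control; triplicate.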

MDA-MB-435 [4] = assay: Growth inhibition of human MDA-MB-435 cells after 72 hrs by CellTiter-Glo assay; type: functional, cell-based; details: MDA-MB-435, 72 h; summary of the method: as §1
[5] = target: T1, Vascular endothelial growth factor receptor 2 (Homo sapiens, UniProt P35968)
T1 sequence (P35968 whole entry): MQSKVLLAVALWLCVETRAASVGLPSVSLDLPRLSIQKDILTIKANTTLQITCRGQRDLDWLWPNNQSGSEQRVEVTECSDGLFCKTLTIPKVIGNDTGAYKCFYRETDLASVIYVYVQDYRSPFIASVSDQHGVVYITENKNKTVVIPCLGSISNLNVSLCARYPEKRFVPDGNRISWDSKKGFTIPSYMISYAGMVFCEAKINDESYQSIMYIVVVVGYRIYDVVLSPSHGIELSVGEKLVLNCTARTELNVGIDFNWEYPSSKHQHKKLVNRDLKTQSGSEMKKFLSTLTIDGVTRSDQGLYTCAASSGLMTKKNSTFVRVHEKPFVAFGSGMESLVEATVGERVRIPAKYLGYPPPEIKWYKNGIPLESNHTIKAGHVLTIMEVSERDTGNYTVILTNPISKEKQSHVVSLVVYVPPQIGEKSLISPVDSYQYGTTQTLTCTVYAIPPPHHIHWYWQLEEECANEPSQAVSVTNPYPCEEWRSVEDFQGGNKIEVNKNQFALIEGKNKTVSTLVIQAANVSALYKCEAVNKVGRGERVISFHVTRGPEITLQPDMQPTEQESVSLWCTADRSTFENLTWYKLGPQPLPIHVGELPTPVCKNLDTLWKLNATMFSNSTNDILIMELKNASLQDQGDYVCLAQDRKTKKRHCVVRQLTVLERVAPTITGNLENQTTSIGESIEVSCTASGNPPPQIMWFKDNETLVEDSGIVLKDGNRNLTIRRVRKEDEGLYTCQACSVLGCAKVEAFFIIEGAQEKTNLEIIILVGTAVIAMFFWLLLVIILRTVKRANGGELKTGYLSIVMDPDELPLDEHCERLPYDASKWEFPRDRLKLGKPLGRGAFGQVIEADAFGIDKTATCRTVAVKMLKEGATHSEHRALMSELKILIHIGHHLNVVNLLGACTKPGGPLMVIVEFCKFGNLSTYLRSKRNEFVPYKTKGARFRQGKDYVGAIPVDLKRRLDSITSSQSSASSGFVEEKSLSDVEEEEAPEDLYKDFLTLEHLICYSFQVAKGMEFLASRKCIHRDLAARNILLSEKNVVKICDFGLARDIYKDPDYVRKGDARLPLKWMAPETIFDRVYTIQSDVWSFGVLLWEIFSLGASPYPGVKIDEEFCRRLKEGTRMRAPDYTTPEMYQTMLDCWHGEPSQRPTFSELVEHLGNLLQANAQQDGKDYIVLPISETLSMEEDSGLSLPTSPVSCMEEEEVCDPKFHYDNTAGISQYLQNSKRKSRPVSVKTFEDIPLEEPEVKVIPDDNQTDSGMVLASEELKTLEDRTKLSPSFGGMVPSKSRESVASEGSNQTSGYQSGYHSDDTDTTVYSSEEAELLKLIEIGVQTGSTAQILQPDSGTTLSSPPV

[6] = target: T1, Vascular endothelial growth factor receptor 2; details: at 10 µM
Homo sapiens [7] = species on record: Homo sapiens; assay: Inhibition of human DDR at 0.5 uM relative to control
[8] = target: Ephrin type-A receptor 2 (Homo sapiens) (UniProt P29317); assay: Inhibition of human EPHA2 at 0.5 uM relative to control
[9] = target: Ephrin type-A receptor 3 (Homo sapiens) (UniProt P29320); assay: Inhibition of human EPHA3 at 0.5 uM relative to control
[10] = target: Ephrin type-A receptor 4 (Homo sapiens) (UniProt P54764); assay: Inhibition of human EPHA4 at 0.5 uM relative to control
[11] = target: Ephrin type-A receptor 5 (Homo sapiens) (UniProt P54756); assay: Inhibition of human EPHA5 at 0.5 uM relative to control
Chain of Ephrin type-A receptor 5 (Homo sapiens) (P54756 whole entry): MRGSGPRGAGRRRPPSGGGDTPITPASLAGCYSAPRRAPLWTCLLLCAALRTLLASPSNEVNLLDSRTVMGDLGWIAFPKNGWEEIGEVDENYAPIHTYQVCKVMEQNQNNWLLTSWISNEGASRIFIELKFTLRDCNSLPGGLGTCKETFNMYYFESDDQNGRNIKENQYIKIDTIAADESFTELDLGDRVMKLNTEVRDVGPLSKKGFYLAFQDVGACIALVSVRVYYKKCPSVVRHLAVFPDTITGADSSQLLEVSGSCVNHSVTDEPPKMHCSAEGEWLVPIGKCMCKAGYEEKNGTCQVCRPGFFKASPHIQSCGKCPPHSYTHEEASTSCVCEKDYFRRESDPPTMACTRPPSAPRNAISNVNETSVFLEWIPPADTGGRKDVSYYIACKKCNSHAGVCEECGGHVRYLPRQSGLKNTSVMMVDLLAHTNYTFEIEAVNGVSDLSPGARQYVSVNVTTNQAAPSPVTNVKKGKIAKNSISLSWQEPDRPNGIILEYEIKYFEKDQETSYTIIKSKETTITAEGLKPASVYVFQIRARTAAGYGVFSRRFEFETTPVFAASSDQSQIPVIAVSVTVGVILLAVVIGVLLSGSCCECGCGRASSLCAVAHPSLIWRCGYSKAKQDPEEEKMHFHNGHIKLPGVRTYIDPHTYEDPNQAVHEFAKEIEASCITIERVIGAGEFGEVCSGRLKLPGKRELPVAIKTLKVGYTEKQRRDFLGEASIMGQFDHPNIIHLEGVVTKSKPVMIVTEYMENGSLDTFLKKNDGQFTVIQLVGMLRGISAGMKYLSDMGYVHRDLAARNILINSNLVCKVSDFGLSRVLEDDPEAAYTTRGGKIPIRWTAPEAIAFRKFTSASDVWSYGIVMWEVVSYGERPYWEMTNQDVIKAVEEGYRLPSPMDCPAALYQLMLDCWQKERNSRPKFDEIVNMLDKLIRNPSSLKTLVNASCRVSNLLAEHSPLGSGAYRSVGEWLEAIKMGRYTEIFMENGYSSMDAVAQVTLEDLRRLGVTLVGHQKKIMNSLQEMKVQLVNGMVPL

[12] = target: Ephrin type-A receptor 7 (Homo sapiens) (UniProt Q15375); assay: Inhibition of human EPHA7 at 0.5 uM relative to control
Chain of Ephrin type-A receptor 7 (Homo sapiens) (Q15375 28-998 limits assumed): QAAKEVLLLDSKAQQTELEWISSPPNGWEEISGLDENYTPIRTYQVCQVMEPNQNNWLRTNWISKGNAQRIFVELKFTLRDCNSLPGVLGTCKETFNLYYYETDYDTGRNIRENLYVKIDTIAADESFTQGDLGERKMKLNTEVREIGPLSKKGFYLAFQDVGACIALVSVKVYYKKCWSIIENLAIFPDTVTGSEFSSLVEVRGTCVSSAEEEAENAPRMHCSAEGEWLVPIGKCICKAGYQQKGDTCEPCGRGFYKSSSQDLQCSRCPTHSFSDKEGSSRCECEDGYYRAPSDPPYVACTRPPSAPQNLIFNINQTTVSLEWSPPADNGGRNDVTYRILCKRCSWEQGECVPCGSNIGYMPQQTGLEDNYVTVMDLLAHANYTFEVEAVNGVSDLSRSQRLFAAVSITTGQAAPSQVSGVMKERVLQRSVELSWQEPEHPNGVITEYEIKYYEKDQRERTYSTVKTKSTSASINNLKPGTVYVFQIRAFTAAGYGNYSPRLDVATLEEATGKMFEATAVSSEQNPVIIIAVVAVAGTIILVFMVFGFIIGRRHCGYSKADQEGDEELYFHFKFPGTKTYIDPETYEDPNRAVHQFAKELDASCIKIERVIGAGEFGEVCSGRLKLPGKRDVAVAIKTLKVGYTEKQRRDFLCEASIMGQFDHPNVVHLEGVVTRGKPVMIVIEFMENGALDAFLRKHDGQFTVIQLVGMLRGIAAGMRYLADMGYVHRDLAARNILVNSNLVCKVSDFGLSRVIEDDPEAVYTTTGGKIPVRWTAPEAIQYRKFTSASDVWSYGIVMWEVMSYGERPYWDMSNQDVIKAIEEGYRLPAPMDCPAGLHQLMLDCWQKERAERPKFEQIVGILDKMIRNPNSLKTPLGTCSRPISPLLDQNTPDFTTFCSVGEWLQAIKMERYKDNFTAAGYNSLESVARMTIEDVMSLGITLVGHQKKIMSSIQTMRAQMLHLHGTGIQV

[13] = target: Ephrin type-A receptor 8 (Homo sapiens) (UniProt P29322); assay: Inhibition of human EPHA8 at 0.5 uM relative to control
[14] = target: Vascular endothelial growth factor receptor 1 (Homo sapiens) (UniProt P17948); assay: Inhibition of human Flt1 at 0.5 uM relative to control
[15] = target: Receptor-type tyrosine-protein kinase FLT3 (Homo sapiens) (UniProt P36888); assay: Inhibition of human Flt3 at 0.5 uM relative to control
[16] = target: Vascular endothelial growth factor receptor 3 (Homo sapiens) (UniProt P35916); assay: Inhibition of human Flt4 at 0.5 uM relative to control
Homo sapiens [17] = species on record: Homo sapiens; assay: Inhibition of human PDGFR at 0.5 uM relative to control
[18] = target: Mitogen-activated protein kinase kinase kinase kinase 5 (Homo sapiens) (UniProt Q9Y4K4); assay: Inhibition of human KHS at 0.5 uM relative to control
[19] = target: TRAF2 and NCK-interacting protein kinase (Homo sapiens) (UniProt Q9UKE5); assay: Inhibition of human TNIK at 0.5 uM relative to control
Chain of TRAF2 and NCK-interacting protein kinase (Homo sapiens) (Q9UKE5 whole entry, looked up): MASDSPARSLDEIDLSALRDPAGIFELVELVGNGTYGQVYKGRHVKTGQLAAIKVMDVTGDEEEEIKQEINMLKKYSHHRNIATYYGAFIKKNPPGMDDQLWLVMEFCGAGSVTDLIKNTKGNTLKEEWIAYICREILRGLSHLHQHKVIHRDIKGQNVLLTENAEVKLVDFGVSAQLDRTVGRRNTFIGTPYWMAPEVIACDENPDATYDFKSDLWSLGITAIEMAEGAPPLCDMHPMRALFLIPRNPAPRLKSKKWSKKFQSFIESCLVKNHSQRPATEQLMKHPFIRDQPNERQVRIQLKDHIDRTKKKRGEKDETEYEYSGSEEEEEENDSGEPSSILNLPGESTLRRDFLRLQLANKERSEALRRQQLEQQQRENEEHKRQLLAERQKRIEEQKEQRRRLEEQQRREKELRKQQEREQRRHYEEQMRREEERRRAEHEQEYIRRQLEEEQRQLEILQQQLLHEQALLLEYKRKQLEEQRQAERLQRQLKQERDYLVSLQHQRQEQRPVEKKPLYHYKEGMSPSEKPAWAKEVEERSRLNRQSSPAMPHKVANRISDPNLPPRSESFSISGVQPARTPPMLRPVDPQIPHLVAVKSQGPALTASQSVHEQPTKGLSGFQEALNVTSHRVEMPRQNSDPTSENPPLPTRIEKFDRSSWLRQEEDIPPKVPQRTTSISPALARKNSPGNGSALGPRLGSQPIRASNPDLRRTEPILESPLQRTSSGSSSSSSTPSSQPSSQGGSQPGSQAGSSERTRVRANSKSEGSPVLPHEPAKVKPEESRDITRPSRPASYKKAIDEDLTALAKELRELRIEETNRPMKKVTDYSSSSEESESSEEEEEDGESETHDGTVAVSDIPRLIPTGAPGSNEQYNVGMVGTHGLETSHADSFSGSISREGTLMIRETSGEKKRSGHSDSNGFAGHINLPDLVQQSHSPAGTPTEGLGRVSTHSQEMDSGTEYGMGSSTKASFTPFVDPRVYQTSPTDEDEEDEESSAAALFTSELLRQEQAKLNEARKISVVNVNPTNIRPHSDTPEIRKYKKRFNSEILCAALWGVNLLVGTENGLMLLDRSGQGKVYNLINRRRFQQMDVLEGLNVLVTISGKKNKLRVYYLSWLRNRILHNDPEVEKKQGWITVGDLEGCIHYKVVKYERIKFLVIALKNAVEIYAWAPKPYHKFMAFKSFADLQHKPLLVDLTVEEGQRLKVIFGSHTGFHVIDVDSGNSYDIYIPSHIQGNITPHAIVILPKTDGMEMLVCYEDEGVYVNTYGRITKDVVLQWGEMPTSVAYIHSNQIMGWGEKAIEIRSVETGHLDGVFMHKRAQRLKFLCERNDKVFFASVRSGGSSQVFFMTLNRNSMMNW

[20] = target: Tyrosine-protein kinase HCK (Homo sapiens) (UniProt P08631); assay: Inhibition of human HCK at 0.5 uM relative to control
[21] = target: STE20-like serine/threonine-protein kinase (Homo sapiens) (UniProt Q9H2G2); assay: Inhibition of human SLK at 0.5 uM relative to control

Row | Compound | inhibition of growth at 10 µM (HUVEC [1]) | inhibition of growth at 10 µM (MDA-MB-435 [2]) | IC50 (HUVEC [3]) | inhibition of growth at 10 µM (A-431) | other results
1 | COc1cc2ncnc(Oc3ccc(NC(=O)Nc4ccc(Cl)c(C(F)(F)F)c4)c4ccccc34)c2cc1OC | 82.9% | 95.1% | 2.97 µM | 14.9% | IC50 (MDA-MB-435 [4]): 3.79 µM
2 | COc1cc2ncnc(Oc3ccc(NC(=O)Nc4cnn(C(C)C)c4)c4ccccc34)c2cc1OC | 93.6% | 27.7% | 0.63 µM | 49.9% | –
3 | COc1cc2ncnc(Oc3ccc(NC(=O)Nc4cccc(C(F)(F)F)c4)c4ccccc34)c2cc1OC | 66.8% | 24.5% | – | -4.51% | IC50 [5]: 0.0288 µM; inhibition [6]: 99%
4 | COc1cc2ncnc(Oc3ccc(NS(=O)(=O)c4ccccc4)c4ccccc34)c2cc1OC | – | – | – | – | IC50 [5]: > 10 µM; inhibition [6]: 44.3%
5 | CNC(=O)c1cc(Oc2ccc(NC(=O)Nc3ccc(Cl)c(C(F)(F)F)c3)cc2)ccn1 [SORAFENIB] | 84.7% | 91.9% | 1.49 µM | 68.9% | IC50 (MDA-MB-435 [4]): 2.11 µM
6 | COc1cc2ncnc(Oc3ccc(NC(=O)NC4CC4)c4ccccc34)c2cc1OC | 63.9% | 1.48% | – | 15.1% | –
7 | CCN(CC)CCNC(=O)c1c(C)[nH]c(/C=C2\C(=O)Nc3ccc(F)cc32)c1C | – | – | – | – | inhibition (Homo sapiens [7]): Active; inhibition [8]: Active; inhibition [9]: Active; inhibition [10]: Active; inhibition [11]: Active; inhibition [12]: Active; inhibition [13]: Active; inhibition [14]: Active; inhibition [15]: Active; inhibition [16]: Active; inhibition (Homo sapiens [17]): Active; inhibition [18]: Active; inhibition [19]: Active; inhibition [20]: Active; inhibition [21]: Active
8 | COc1cc2ncnc(Oc3ccc(NC(=O)Nc4ccc(Cl)c(C(F)(F)F)c4)c4cccnc34)c2cc1OC | 51.5% | 44.3% | – | 21% | –
9 | COc1cc2ncnc(Oc3ccc(NC(=O)Nc4cc(C)on4)c4ccccc34)c2cc1OC | 61.9% | 0.23% | – | -1.52% | –
